The source made the active and inactive calls. No cut-off for these calls is given here.
What was measured:
[1] = system: Salmonella typhimurium; experiment: Mutagenicity in Salmonella typhimurium TA98 assessed as number of revertants at 100 ug/plate by Ames test (reference value: 23 +/- 3); assay type: toxicity, organism-based; conditions: salmonella enterica subsp. enterica serovar typhimurium
[2] = system: Salmonella typhimurium; experiment: Mutagenicity in Salmonella typhimurium TA98 assessed as mutagenic index at 500 ug/plate by Ames test; assay type: toxicity, organism-based; conditions: salmonella enterica subsp. enterica serovar typhimurium
[3] = system: Salmonella typhimurium; experiment: Mutagenicity in Salmonella typhimurium TA1535 assessed as number of revertants at 500 ug/plate by Ames test (reference value: 10 +/- 3); assay type: toxicity, organism-based; conditions: salmonella enterica subsp. enterica serovar typhimurium
[4] = system: Salmonella typhimurium; experiment: Mutagenicity in Salmonella typhimurium TA98 assessed as number of revertants at 500 ug/plate by Ames test (reference value: 23 +/- 3); assay type: toxicity, organism-based; conditions: salmonella enterica subsp. enterica serovar typhimurium
[5] = system: Mus musculus; experiment: Neurotoxicity in albino Carworth Farms No.1 mouse at 30 mg/kg, ip after 4 hrs by rotarod test; assay type: toxicity, organism-based; conditions: in vivo
Summary of the method: (§1)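 Mice (albino Carworth Farms No.1) were dosed i.p. at 30, 100 or 300 mg/kg in 0.5% methylcellulose. They were tested 0.5 and 4 h later on a 1-inch knurled rod rotating at 6 rpm. Neurotoxicity was scored if a mouse could not stay on the rod for at least 1 min in each of three trials. Results are given as animals toxic/animals tested, with deaths noted.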

[6] = system: Salmonella typhimurium; experiment: Mutagenicity in Salmonella typhimurium TA98 assessed as mutagenic index at 100 ug/plate by Ames test; assay type: toxicity, organism-based; conditions: salmonella enterica subsp. enterica serovar typhimurium
[7] = system: Mus musculus; experiment: Anticonvulsant activity in albino Carworth Farms No.1 mouse assessed as protection against maximal electroshock-induced seizures at 300 mg/kg, ip after 4 hrs; assay type: functional, organism-based
Summary of the method: (§2)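 Mouse i.p. screen in Carworth Farms No.1 albino mice at 30, 100 or 300 mg/kg in 0.5% methylcellulose. Testing was at 0.5 and 4 h after injection, by maximal electroshock or by subcutaneous pentetrazol challenge. Scoring was number protected / number used.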

[8] = system: Salmonella typhimurium; experiment: Mutagenicity in Salmonella typhimurium TA100 assessed as mutagenic index at 100 ug/plate by Ames test; assay type: toxicity, organism-based; conditions: salmonella enterica subsp. enterica serovar typhimurium
Summary of the method: (§3)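 Ames preincubation test. Strain culture was grown 12 h at 37 °C in nutrient broth, then mixed with compound in DMSO (final 4, 20, 100, 500, 1000 per plate) and buffer in top agar with trace histidine. This was plated on glucose minimal agar for 48 h at 37 °C. Mutagenic index = revertants with compound / DMSO control revertants, from three independent repeats.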

[9] = system: Mus musculus; experiment: Anticonvulsant activity in albino Carworth Farms No.1 mouse assessed as protection against subcutaneous dosed pentetrazol-induced seizures at 300 mg/kg, ip after 4 hrs; assay type: functional, organism-based; summary of the method: as §2
[10] = Lipophilicity of the compound using 75% methanol in water at 1 mg/ml by RT-TLC analysis; assay type: physicochemical; conditions: buffer
Summary of the method: (§4)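 Reversed-phase TLC with a methanol–water mobile phase at the stated methanol content (v/v). Compounds were spotted from 1 mg/mL methanol solutions after 1 h chamber saturation and located under UV light. Rf was measured and RM = log(1/Rf − 1) calculated.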

[11] = system: Salmonella typhimurium; experiment: Mutagenicity in Salmonella typhimurium TA1535 assessed as number of revertants at 100 ug/plate by Ames test (reference value: 10 +/- 3); assay type: toxicity, organism-based; conditions: salmonella enterica subsp. enterica serovar typhimurium
[12] = system: Mus musculus; experiment: Anticonvulsant activity in albino Carworth Farms No.1 mouse assessed as protection against subcutaneous dosed pentetrazol-induced seizures at 100 mg/kg, ip after 0.5 hrs; assay type: functional, organism-based; summary of the method: as §2
[13] = system: Salmonella typhimurium; experiment: Mutagenicity in Salmonella typhimurium TA100 assessed as number of revertants at 100 ug/plate by Ames test (reference value: 77 +/-4); assay type: toxicity, organism-based; conditions: salmonella enterica subsp. enterica serovar typhimurium
Summary of the method: (§5)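 Salmonella TA100 preincubation Ames assay: overnight-type 12 h broth culture at 37 °C, compound in DMSO at final 4–1000 per plate, top agar with trace histidine, glucose minimal agar, 48 h at 37 °C. Revertant colonies per plate were counted, with a DMSO negative control and a sodium azide positive control. Three independent repetitions were run.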

[14] = Lipophilicity of the compound using 85% methanol in water at 1 mg/ml by RT-TLC analysis; assay type: physicochemical; conditions: buffer; summary of the method: as §4
[15] = system: Mus musculus; experiment: Anticonvulsant activity in albino Carworth Farms No.1 mouse assessed as protection against subcutaneous dosed pentetrazol-induced seizures at 30 mg/kg, ip after 4 hrs; assay type: functional, organism-based; summary of the method: as §2
[16] = system: Salmonella typhimurium; experiment: Mutagenicity in Salmonella typhimurium TA98 assessed as mutagenic index at 1000 ug/plate by Ames test; assay type: toxicity, organism-based; conditions: salmonella enterica subsp. enterica serovar typhimurium
[17] = system: Salmonella typhimurium; experiment: Mutagenicity in Salmonella typhimurium TA1535 assessed as assessed as mutagenic index at 20 ug/plate by Ames test; assay type: toxicity, organism-based; conditions: salmonella enterica subsp. enterica serovar typhimurium; summary of the method: as §3
[18] = system: Salmonella typhimurium; experiment: Mutagenicity in Salmonella typhimurium TA1535 assessed as mutagenic index at 1000 ug/plate by Ames test; assay type: toxicity, organism-based; conditions: salmonella enterica subsp. enterica serovar typhimurium
[19] = system: Salmonella typhimurium; experiment: Mutagenicity in Salmonella typhimurium TA1535 assessed as number of revertants at 1000 ug/plate by Ames test (reference value: 10 +/- 3); assay type: toxicity, organism-based; conditions: salmonella enterica subsp. enterica serovar typhimurium
[20] = system: Salmonella typhimurium; experiment: Mutagenicity in Salmonella typhimurium TA100 assessed as assessed as mutagenic index at 1000 ug/plate by Ames test; assay type: toxicity, organism-based; conditions: salmonella enterica subsp. enterica serovar typhimurium; summary of the method: as §3
[21] = system: Salmonella typhimurium; experiment: Mutagenicity in Salmonella typhimurium TA98 assessed as number of revertants at 20 ug/plate by Ames test (reference value: 23 +/- 3); assay type: toxicity, organism-based; conditions: salmonella enterica subsp. enterica serovar typhimurium
[22] = system: Mus musculus; experiment: Anticonvulsant activity in albino Carworth Farms No.1 mouse assessed as protection against maximal electroshock-induced seizures at 30 mg/kg, ip after 0.5 hrs; assay type: functional, organism-based; summary of the method: as §2
[23] = system: Mus musculus; experiment: Anticonvulsant activity in albino Carworth Farms No.1 mouse assessed as protection against maximal electroshock-induced seizures at 100 mg/kg, ip after 4 hrs; assay type: functional, organism-based; summary of the method: as §2
[24] = system: Salmonella typhimurium; experiment: Mutagenicity in Salmonella typhimurium TA100 assessed as number of revertants at 4 ug/plate by Ames test (reference value: 77 +/-4); assay type: toxicity, organism-based; conditions: salmonella enterica subsp. enterica serovar typhimurium; summary of the method: as §5
[25] = system: Salmonella typhimurium; experiment: Mutagenicity in Salmonella typhimurium TA1535 assessed as number of revertants at 20 ug/plate by Ames test (reference value: 10 +/- 3); assay type: toxicity, organism-based; conditions: salmonella enterica subsp. enterica serovar typhimurium
[26] = system: Mus musculus; experiment: Anticonvulsant activity in albino Carworth Farms No.1 mouse assessed as protection against maximal electroshock-induced seizures at 100 mg/kg, ip after 0.5 hrs; assay type: functional, organism-based; summary of the method: as §2
[27] = system: Mus musculus; experiment: Neurotoxicity in albino Carworth Farms No.1 mouse at 30 mg/kg, ip after 0.5 hrs by rotarod test; assay type: toxicity, organism-based; conditions: in vivo; summary of the method: as §1
[28] = system: Mus musculus; experiment: Anticonvulsant activity in albino Carworth Farms No.1 mouse assessed as protection against subcutaneous dosed pentetrazol-induced seizures at 100 mg/kg, ip after 4 hrs; assay type: functional, organism-based; summary of the method: as §2
[29] = system: Mus musculus; experiment: Anticonvulsant activity in albino Carworth Farms No.1 mouse assessed as protection against maximal electroshock-induced seizures at 30 mg/kg, ip after 4 hrs; assay type: functional, organism-based; summary of the method: as §2
[30] = Lipophilicity of the compound at 1 mg/ml by RT-TLC analysis relative to 0% methanol; assay type: physicochemical; conditions: methanol/water
Summary of the method: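 Reversed-phase TLC used methanol–water mobile phases of 95–65% methanol. Compounds were applied from 1 mg/mL methanol solutions after 1 h chamber saturation, with UV detection. RM = log(1/Rf − 1) was calculated at each methanol level and extrapolated linearly (RM = RM0 + bC) to 0% methanol to give RM0.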

[31] = system: Mus musculus; experiment: Neurotoxicity in albino Carworth Farms No.1 mouse at 300 mg/kg, ip after 0.5 hrs by rotarod test; assay type: toxicity, organism-based; conditions: in vivo; summary of the method: as §1
[32] = system: Mus musculus; experiment: Neurotoxicity in albino Carworth Farms No.1 mouse at 100 mg/kg, ip after 0.5 hrs by rotarod test; assay type: toxicity, organism-based; conditions: in vivo; summary of the method: as §1
[33] = system: Salmonella typhimurium; experiment: Mutagenicity in Salmonella typhimurium TA98 assessed as number of revertants at 4 ug/plate by Ames test (reference value: 23 +/- 3); assay type: toxicity, organism-based; conditions: salmonella enterica subsp. enterica serovar typhimurium

| SMILES | Activity [1] | Activity_index [2] | Activity [3] | Activity [4] | Activity [5] | Activity_index [6] | Activity_index [8] | Rm [10] | Activity [11] | Activity [12] | Activity [13] | Rm [14] | Activity [15] | Activity_index [16] | Activity_index [17] | Activity_index [18] | Activity [19] | Activity_index [20] | Activity [21] | Activity [22] | further results |
| --- | --- | --- | --- | --- | --- | --- | --- | --- | --- | --- | --- | --- | --- | --- | --- | --- | --- | --- | --- | --- | --- |
| CC(CO)NC(=O)/C=C/c1ccccc1 (racemic) | 21 | 1 | 8 | 24 | Non-toxic | 0.9 | 0.9 | -0.27 | 5 | inactive | 71 | -0.39 | inactive | 0.8 | 0.6 | 0.6 | 6 | 0.9 | 20 | inactive | Activity [7]: Active; Activity [9]: inactive; Activity [23]: inactive; Activity [24]: 67; Activity [25]: 6; Activity [26]: Active; Activity [27]: Non-toxic; Activity [28]: inactive; Activity [29]: inactive; Rm [30]: 1.39; Activity [31]: Non-toxic; Activity [32]: Non-toxic; Activity [33]: 20 |
| O=C(/C=C/c1ccccc1)N1CCC(O)CC1 | 17 | 1 | 8 | 22 | Non-toxic | 0.7 | 1 | -0.19 | 9 | inactive | 76 | -0.23 | inactive | 0.9 | 0.6 | 0.5 | 5 | 0.9 | 19 | inactive | Activity [23]: inactive; Activity [24]: 70; Activity [25]: 6; Activity [26]: Active; Activity [27]: Non-toxic; Activity [28]: inactive; Activity [29]: inactive; Rm [30]: 2.579; Activity [32]: Non-toxic; Activity [33]: 22 |
| CC(C)C(CO)NC(=O)/C=C/c1ccccc1 (racemic) | 19 | 0.8 | 7 | 16 | Non-toxic | 0.8 | 1 | -0.1 | 6 | inactive | 80 | -0.16 | inactive | 0.7 | 0.6 | 0.7 | 7 | 1 | 19 | inactive | Activity [7]: Active; Activity [9]: inactive; Activity [23]: inactive; Activity [24]: 83; Activity [25]: 6; Activity [26]: inactive; Activity [27]: Non-toxic; Activity [28]: inactive; Activity [29]: inactive; Rm [30]: 2.219; Activity [31]: Non-toxic; Activity [32]: Non-toxic; Activity [33]: 20 |
| O=C(/C=C/c1ccccc1)N[C@H]1CCCC[C@@H]1O (racemic) | 20 | 0.8 | 7 | 19 | Non-toxic | 0.9 | 0.9 | -0.09 | 6 | inactive | 72 | -0.18 | inactive | 0.8 | 1.4 | 0.6 | 6 | 0.9 | 21 | inactive | Activity [7]: inactive; Activity [9]: inactive; Activity [23]: inactive; Activity [24]: 71; Activity [25]: 14; Activity [26]: Active; Activity [27]: Non-toxic; Activity [28]: inactive; Activity [29]: inactive; Rm [30]: 2.054; Activity [31]: Toxic; Activity [32]: Toxic; Activity [33]: 22 |
| CC(O)CNC(=O)/C=C/c1ccccc1 (racemic) | 21 | 0.9 | 14 | 21 | Non-toxic | 0.9 | 0.9 | -0.27 | 12 | inactive | 67 | -0.33 | inactive | 1 | 1.3 | 1.4 | 14 | 1 | 22 | inactive | Activity [7]: inactive; Activity [9]: inactive; Activity [23]: inactive; Activity [24]: 68; Activity [25]: 13; Activity [26]: inactive; Activity [27]: Non-toxic; Activity [28]: inactive; Activity [29]: inactive; Rm [30]: 1.512; Activity [31]: Non-toxic; Activity [32]: Non-toxic; Activity [33]: 26 |

From ChEMBL document CHEMBL3739352, “Anticonvulsant activity, crystal structures, and preliminary safety evaluation of N-trans-cinnamoyl derivatives of selected (un)modified aminoalkanols” (Eur J Med Chem, 2016)
